Experimental data: ChEMBL document CHEMBL1153441 (J Med Chem, 2009)
pEC50, pIC50, pKi: −log10 of the molar value.

Columns and labels:
[1] = biological target: T1, 5-hydroxytryptamine receptor 7 (Homo sapiens, UniProt P34969); assay: Displacement of [3H]LSD from human recombinant 5HT7 receptor expressed in CHOK1 cells; type: cell-based, CHO-K1
In short: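 Transfected CHO-K1 membranes in 50 mM Tris-HCl, 10 mM MgSO4, 0.5 mM EDTA, pH 7.4, incubated 120 min at 27 °C with 3 nM [3H]LSD; nonspecific binding with 25 µM clozapine. Ligands screened at 1 µM, then six-concentration curves if displacement over 55%.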

[2] = biological target: T2, 5-hydroxytryptamine receptor 1A (Homo sapiens, UniProt P08908); assay: Displacement of [3H]8-OH-DPAT from human recombinant 5HT1A receptor expressed in HEK293 cells; type: cell-based
T2 sequence (P08908 whole entry): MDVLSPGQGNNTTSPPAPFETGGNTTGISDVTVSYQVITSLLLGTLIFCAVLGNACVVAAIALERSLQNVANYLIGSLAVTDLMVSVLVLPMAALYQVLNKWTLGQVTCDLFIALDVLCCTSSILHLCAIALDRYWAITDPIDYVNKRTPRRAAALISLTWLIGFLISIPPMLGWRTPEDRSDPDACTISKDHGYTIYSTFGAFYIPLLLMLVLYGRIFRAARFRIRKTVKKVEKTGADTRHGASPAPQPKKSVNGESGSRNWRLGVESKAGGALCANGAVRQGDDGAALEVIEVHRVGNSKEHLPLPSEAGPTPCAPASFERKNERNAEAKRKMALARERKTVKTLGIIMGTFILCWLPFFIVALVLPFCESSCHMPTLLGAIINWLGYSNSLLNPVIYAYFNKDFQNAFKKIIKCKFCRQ
In short: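 Membranes from HEK-293 cells expressing human 5-HT1A receptor were incubated in the dark with 4.9 nM [3H]-8-OH-DPAT for 120 min at 37 °C in 50 mM Tris-HCl, 5 mM MgSO4, pH 7.4. Nonspecific binding was taken with 10 µM 5-HT. Filters were presoaked in 0.5% PEI, and bound radioactivity was counted by scintillation. Compounds were screened at 1 µM, then given six-point curves; Ki was derived by Cheng-Prusoff. Triplicates, 2-4 experiments.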

[3] = biological target: T3, 5-hydroxytryptamine receptor 1A (Homo sapiens) (UniProt P08908); assay: Displacement of [3H]8-OH-DPAT from human recombinant 5HT1A receptor expressed in HEK293 cells at 1 uM; type: cell-based
T3 sequence (whole entry): T2 sequence (P08908 whole entry)
In short: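 Membranes from transfected HEK-293 cells in 50 mM Tris-HCl, 5 mM MgSO4, pH 7.4, incubated in the dark 120 min at 37 °C with 4.9 nM [3H]8-OH-DPAT and 1 µM ligand (hydrochloride salt), triplicate. Nonspecific binding with 10 µM 5-HT. Filtration on 0.5% PEI-soaked filters, ice-cold Tris washes, scintillation counting; percent displacement.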

[4] = biological target: T1, 5-hydroxytryptamine receptor 7; assay: Antagonist activity at human recombinant 5HT7 receptor expressed in CHOK1 cells assessed as inhibition of serotonon-induced increase in cAMP levels by HTRF assay relative to untreated control; type: functional, cell-based, CHO-K1
[5] = biological target: T1, 5-hydroxytryptamine receptor 7; assay: Agonist activity at human recombinant 5HT7 receptor expressed in CHOK1 cells assessed as increase in cAMP levels by HTRF assay relative to serotonin; type: functional, cell-based; conditions: CHO-K1
[6] = biological target: T1, 5-hydroxytryptamine receptor 7; assay: Antagonist activity at human recombinant 5HT7 receptor expressed in CHOK1 cells assessed as inhibition of serotonon-induced increase in cAMP levels by HTRF assay; type: functional, cell-based; conditions: CHO-K1
Homo sapiens = species on record: Homo sapiens; assay: Selectivity for human recombinant 5HT7 receptor over human recombinant 5HT1A receptor
[7] = biological target: T1, 5-hydroxytryptamine receptor 7; assay: Agonist activity at human recombinant 5HT7 receptor expressed in CHOK1 cells assessed as increase in cAMP levels by HTRF assay; type: functional, cell-based, CHO-K1

T1 sequence (P34969 whole entry): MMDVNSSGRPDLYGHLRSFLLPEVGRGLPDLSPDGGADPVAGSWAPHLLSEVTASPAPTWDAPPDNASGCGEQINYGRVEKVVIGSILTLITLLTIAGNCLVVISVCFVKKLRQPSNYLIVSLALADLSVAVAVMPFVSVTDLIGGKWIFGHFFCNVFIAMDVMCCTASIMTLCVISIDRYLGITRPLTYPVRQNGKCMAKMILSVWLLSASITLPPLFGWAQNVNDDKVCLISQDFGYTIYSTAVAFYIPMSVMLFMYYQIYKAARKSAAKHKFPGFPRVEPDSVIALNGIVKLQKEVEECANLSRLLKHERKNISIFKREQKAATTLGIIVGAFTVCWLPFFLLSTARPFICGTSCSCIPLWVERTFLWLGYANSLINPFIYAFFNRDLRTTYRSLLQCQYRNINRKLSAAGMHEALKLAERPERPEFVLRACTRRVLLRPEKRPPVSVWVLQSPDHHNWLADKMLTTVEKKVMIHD

Row | Compound | pKi [1] | pKi [2] | further results
1 | O=C1Cc2ccccc2N1CCCCN1CCC(c2ccccc2)CC1 | 6.80 | < 6.00 | –
2 | O=C1Cc2ccccc2N1CCN1CCc2ccccc2C1 | 6.46 | < 6.00 | –
3 | O=C1Cc2ccccc2N1CCCCN1CCCC(c2ccccc2)C1 (stereo not drawn) | 6.71 | < 6.00 | –
4 | O=C1Cc2ccccc2N1Cc1cccc(CN2CCN(c3cccc4ccccc34)CC2)c1 | < 6.00 | < 6.00 | –
5 | O=C1c2ccccc2CN1CCCCCN1CCN(c2ccccc2)CC1 | 6.69 | < 6.00 | –
6 | CN1C[C@@H](NS(=O)(=O)N(C)C)C[C@@H]2c3cccc4c3c(cn4C)C[C@H]21 [MESULERGINE] | – | – | pIC50 [4]: 6.92
7 | O=C1Cc2ccccc2N1CCCN1CCc2ccccc2C1 | 6.98 | < 6.00 | –
8 | O=C1c2ccccc2CN1CCCCN1CCN(c2ccccc2)CC1 | < 6.00 | 6.44 | –
9 | COc1ccccc1N1CCN(CCCCN2Cc3ccccc3C2=O)CC1 | 6.80 | < 6.00 | –
10 | COc1ccccc1N1CCN(CCCCCN2C(=O)Cc3ccccc32)CC1 | 7.20 | < 6.00 | –
11 | O=C1Cc2ccccc2N1CCCCCN1CCN(c2ccccc2)CC1 | 7.20 | < 6.00 | –
12 | COc1ccccc1N1CCN(CCCCN2C(=O)Cc3ccccc32)CC1 | 7.49 | < 6.00 | –

Second part, led by results:

Row | pKi [1] | Compound | pKi [2] | further results
13 | < 6.00 | O=C1Cc2ccccc2N1CC#CCN1CCN(c2cccc3ccccc23)CC1 | 7.59 | –
14 | 7.33 | O=C1Cc2ccccc2N1CCCCN1CCN(c2cccc3ccccc23)CC1 | 7.66 | –
15 | 7.13 | O=C1Cc2ccccc2N1CCCCN1CCN(c2ccccc2)CC1 | 6.91 | –
16 | 7.05 | O=C1c2cccc3cccc(c23)N1CCCCCN1CCN(c2ccccc2)CC1 [UCM-5600] | – | Activity [3]: 92%
17 | 6.60 | O=C1Cc2ccccc2N1C/C=C\CN1CCN(c2cccc3ccccc23)CC1 | 7.94 | –
18 | 7.17 | O=C1Cc2ccccc2N1CCCCCN1CCN(c2cccc3[nH]cnc23)CC1 | 7.74 | –
19 | < 6.00 | O=C1Cc2ccccc2N1Cc1ccc(CN2CCN(c3cccc4ccccc34)CC2)cc1 | 6.74 | –
20 | 7.16 | O=C1Cc2ccccc2N1CCCCCN1CCN(c2cccc3ccccc23)CC1 | 7.80 | –
21 | 7.16 | O=C1Cc2ccccc2N1C/C=C/CN1CCN(c2cccc3ccccc23)CC1 | 7.41 | –
22 | 8.15 | O=C1Cc2ccccc2N1CCCCN1CCc2ccccc2C1 | 6.66 | Activity [5]: 40%; Activity [6]: Dose-dependent effect; Ratio Ki (Homo sapiens): 31; pEC50 [7]: 6.51; Activity ([7]; CHO-K1): Dose-dependent effect
